Experiment [1] has as its system Plasmodium falciparum. Briefly: Inhibitory activity against Plasmodium falciparum FcB1.
A further experiment has as its target T1, Aminopeptidase N (Plasmodium falciparum FcB1/Columbia, UniProt O96935).
T1 sequence (O96935 whole entry): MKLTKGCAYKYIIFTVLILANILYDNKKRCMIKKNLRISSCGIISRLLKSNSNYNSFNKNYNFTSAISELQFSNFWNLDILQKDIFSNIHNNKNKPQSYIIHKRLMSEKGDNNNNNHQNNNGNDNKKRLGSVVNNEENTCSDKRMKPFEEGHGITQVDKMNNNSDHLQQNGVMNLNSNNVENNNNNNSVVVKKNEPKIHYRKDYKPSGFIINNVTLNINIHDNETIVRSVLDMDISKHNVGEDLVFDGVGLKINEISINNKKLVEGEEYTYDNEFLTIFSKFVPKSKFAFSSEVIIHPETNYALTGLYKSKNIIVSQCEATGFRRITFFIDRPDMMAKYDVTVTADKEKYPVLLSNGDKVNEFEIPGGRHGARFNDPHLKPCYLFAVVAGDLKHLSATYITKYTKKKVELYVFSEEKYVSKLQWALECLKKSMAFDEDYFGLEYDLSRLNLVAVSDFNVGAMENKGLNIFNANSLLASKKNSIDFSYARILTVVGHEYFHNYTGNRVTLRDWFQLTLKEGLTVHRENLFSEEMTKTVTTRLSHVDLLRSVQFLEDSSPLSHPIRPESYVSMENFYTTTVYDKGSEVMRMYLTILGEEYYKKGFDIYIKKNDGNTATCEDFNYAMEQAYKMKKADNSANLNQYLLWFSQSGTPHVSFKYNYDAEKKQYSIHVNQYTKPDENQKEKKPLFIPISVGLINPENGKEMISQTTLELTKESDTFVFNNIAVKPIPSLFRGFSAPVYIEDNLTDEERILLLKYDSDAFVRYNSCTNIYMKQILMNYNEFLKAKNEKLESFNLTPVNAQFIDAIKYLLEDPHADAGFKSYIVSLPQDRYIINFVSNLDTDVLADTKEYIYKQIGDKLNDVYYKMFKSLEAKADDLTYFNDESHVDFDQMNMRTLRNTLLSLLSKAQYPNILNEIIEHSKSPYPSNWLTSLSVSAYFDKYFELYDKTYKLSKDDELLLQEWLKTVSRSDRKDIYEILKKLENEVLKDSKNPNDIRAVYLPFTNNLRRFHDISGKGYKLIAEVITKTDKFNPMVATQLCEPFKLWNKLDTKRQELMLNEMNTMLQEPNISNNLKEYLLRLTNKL
Kind of experiment: Inhibitory activity for Plasmodium falciparum Zinc aminopeptidase.

Experiment [2] deals with Plasmodium falciparum. Kind of experiment: Inhibitory activity against Plasmodium falciparum Zinc-aminopeptidase PfA-M1 at 10 uM. It is filed as functional. The method in brief: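 Native purified PfA-M1, diluted 10-fold in 25 mM Tris-HCl pH 7.4. Enzyme pre-incubated 10 min at rt with inhibitor (10 µM final, DMSO present), then Leu-pNA substrate added. Kinetics followed at 405 nm. Initial velocities normalized to the no-inhibitor control (Vmax). Single-point percent inhibition (Z' 0.82). Bestatin as reference.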

Regarding `CC(C)CN(CCCN1CCN(CCCNc2ccnc3cc(Cl)ccc23)CC1)C(=O)CC(=O)NO`, the values for the IC50 with Plasmodium falciparum [1] and against Aminopeptidase N were 317 nM and 854 nM, respectively.

The molecule `O=C(O)CCC(=O)N(CCCN1CCN(CCCNc2ccnc3cc(Cl)ccc23)CC1)CC1CC1` returned an inhibition at 10 µM in the experiment on Plasmodium falciparum [2] of 22%. Besides, the results for the IC50 with Plasmodium falciparum [1] and against Aminopeptidase N were 1380 nM and above 10000 nM, respectively.

Molecule `CC(C)CC(C(=O)NO)C(=O)N(CCCN1CCN(CCCNc2ccnc3cc(Cl)ccc23)CC1)CC(C)C` (centres undefined) displayed an IC50 with Plasmodium falciparum [1] of 151 nM.

Take `NCCC(=O)N(CCCN1CCN(CCCNc2ccnc3cc(Cl)ccc23)CC1)CC1CC1`: the IC50 in the experiment on Plasmodium falciparum [1] is 398 nM; against Aminopeptidase N, 21000 nM.

For `CC(C)C[C@H](NC(=O)[C@@H](O)[C@H](N)Cc1ccccc1)C(=O)O` [UBENIMEX], in the experiment with Plasmodium falciparum [1], 29000 nM corresponded to half-maximal inhibition (IC50).

The values are drawn from ChEMBL document CHEMBL1136149, “Design, synthesis and antimalarial activity of novel, quinoline-based, zinc metallo-aminopeptidase inhibitors” (Bioorg Med Chem Lett, 2003).
